From ChEMBL document CHEMBL1833887, “Synthesis and evaluation of 7-substituted 4-aminoquinoline analogues for antimalarial activity” (J Med Chem, 2011)
Values after ≈ are worked out from the molar mass of the structure shown.

How the values were obtained:
[1] = test system: Plasmodium falciparum; test: Ratio of EC50 for chloroquine-resistant Plasmodium falciparum K1 infected in human erythrocytes to EC50 for chloroquine-sensitive Plasmodium falciparum 3D7 infected in human erythrocytes; type: functional
[2] = test system: Plasmodium falciparum; test: Antimalarial activity against chloroquine-resistant Plasmodium falciparum K1 infected in human erythrocytes assessed as reduction in parasitemia after 72 hrs by spectrophotometry; type: functional, organism-based; settings: K1, 72 h
[3] = test system: HepG2; test: Cytotoxicity against human HepG2 cells assessed as intracellular ATP level after 72 hrs by Celltiter-Glo luminescent assay; type: cell-based; settings: HepG2, 72 h
[4] = Ratio of EC50 for human HepG2 cells to EC50 for Plasmodium falciparum 3D7 infected in human erythrocytes
[5] = test system: Plasmodium falciparum; test: Antimalarial activity against chloroquine-sensitive Plasmodium falciparum 3D7 infected in human erythrocytes assessed as reduction in parasitemia after 72 hrs by spectrophotometry; type: functional, organism-based; settings: 3D7, 72 h
[6] = Solubility of the compound at pH 7.4 after 18 hrs by UV spectroscopic analysis; type: physicochemical; settings: buffer
Method in brief: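 Kinetic solubility. A 10 mM stock is diluted 1:100 into PBS pH 7.4 and incubated 18 h at room temperature, then filtered; the filtrate is mixed 1:1 with 1-propanol. UV spectrum (250–500 nm) compared by AUC with a 1-propanol/PBS reference. Single experiment in triplicate.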

[7] = Permeability of the compound at pH 7.4 after 30 mins by PAMPA; type: ADME; settings: read-out: permeability
Method in brief: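 PAMPA at pH 7.4. A 10 mM DMSO stock is diluted into system solution buffer; its UV spectrum serves as reference. Membrane painted with GIT lipid, acceptor chamber holds acceptor solution buffer. Sandwich stirred for 30 min, aqueous boundary layer set to 40. Donor and acceptor UV spectra read at 250–500 nm. Permeability coefficient from the AUCs of reference, donor and acceptor. Single experiment in triplicate.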

[8] = Ratio of EC50 for human HepG2 cells to EC50 for Plasmodium falciparum K1 infected in human erythrocytes
[9] = Dissociation constant, pKa of the compound; type: physicochemical

COc1cccc(CNCCCNc2ccnc3cc(-c4ccc(C(F)(F)F)cc4)ccc23)c1O
Ratio EC50 [1]: 1.8 | EC50 [2]: 0.024 µM | EC50 [3]: 2.21 µM | Ratio EC50 [4]: 166.2 | EC50 [5]: 0.013 µM | solubility at 18 h [6]: 32 µM (≈ 15.4 µg/mL) | Papp at 0.5 h [7]: 237 ×10⁻⁶ cm/s | Ratio EC50 [8]: 91 | pKa [9]: 9.47

COc1ccc(-c2ccc3c(NCCCNCc4ccc5c(c4)OCO5)ccnc3c2)cc1
Ratio EC50 [1]: 0.9 | EC50 [2]: 0.026 µM | EC50 [3]: 5.63 µM | Ratio EC50 [4]: 192.9 | EC50 [5]: 0.029 µM | solubility at 18 h [6]: 32 µM (≈ 14.1 µg/mL) | Papp at 0.5 h [7]: 237 ×10⁻⁶ cm/s | Ratio EC50 [8]: 218.3 | pKa [9]: 9.47

c1cc(NCCCNCc2ccc3c(c2)OCO3)c2ccc(Cc3ccc4c(c3)OCO4)cc2n1
Ratio EC50 [1]: 1 | EC50 [2]: 0.027 µM | EC50 [3]: 4.79 µM | Ratio EC50 [4]: 185 | EC50 [5]: 0.026 µM | solubility at 18 h [6]: 32 µM (≈ 15 µg/mL) | Papp at 0.5 h [7]: 237 ×10⁻⁶ cm/s | Ratio EC50 [8]: 178.8 | pKa [9]: 9.47

COc1ccc(-c2ccc3c(NCCCNCc4cc(F)ccc4OC)ccnc3c2)cc1
Ratio EC50 [1]: 0.3 | EC50 [2]: 0.029 µM | EC50 [3]: 5.96 µM | Ratio EC50 [4]: 62.1 | EC50 [5]: 0.096 µM | solubility at 18 h [6]: 32 µM (≈ 14.3 µg/mL) | Papp at 0.5 h [7]: 237 ×10⁻⁶ cm/s | Ratio EC50 [8]: 205.5 | pKa [9]: 9.47

c1ccc(-c2ccc3c(NCCCNCc4ccc5c(c4)OCO5)ccnc3c2)cc1
Ratio EC50 [1]: 1.7 | EC50 [2]: 0.029 µM | EC50 [3]: 4.07 µM | Ratio EC50 [4]: 234 | EC50 [5]: 0.017 µM | solubility at 18 h [6]: 32 µM (≈ 13.2 µg/mL) | Papp at 0.5 h [7]: 237 ×10⁻⁶ cm/s | Ratio EC50 [8]: 138.9 | pKa [9]: 9.47

Fc1ccc(-c2ccc3c(NCCCNCc4ccc5c(c4)OCO5)ccnc3c2)cc1
Ratio EC50 [1]: 2 | EC50 [2]: 0.035 µM | EC50 [3]: 8.77 µM | Ratio EC50 [4]: 495.4 | EC50 [5]: 0.018 µM | solubility at 18 h [6]: 32 µM (≈ 13.7 µg/mL) | Papp at 0.5 h [7]: 237 ×10⁻⁶ cm/s | Ratio EC50 [8]: 252 | pKa [9]: 9.47

COc1ccc(F)cc1CNCCCNc1ccnc2cc(-c3ccccc3)ccc12
Ratio EC50 [1]: 4.2 | EC50 [2]: 0.045 µM | EC50 [3]: 2.96 µM | Ratio EC50 [4]: 276.4 | EC50 [5]: 0.011 µM | solubility at 18 h [6]: 32 µM (≈ 13.3 µg/mL) | Papp at 0.5 h [7]: 237 ×10⁻⁶ cm/s | Ratio EC50 [8]: 66.3 | pKa [9]: 9.47

c1coc(CNCCCNc2ccnc3cc(Cc4ccc5c(c4)OCO5)ccc23)c1
Ratio EC50 [1]: 2.4 | EC50 [2]: 0.046 µM | EC50 [3]: 6.5 µM | Ratio EC50 [4]: 340.2 | EC50 [5]: 0.019 µM | solubility at 18 h [6]: 32 µM (≈ 13.3 µg/mL) | Papp at 0.5 h [7]: 237 ×10⁻⁶ cm/s | Ratio EC50 [8]: 142.2 | pKa [9]: 9.47

COc1cccc(CNCCCNc2ccnc3cc(Cc4ccc5c(c4)OCO5)ccc23)c1O
Ratio EC50 [1]: 6 | EC50 [2]: 0.05 µM | EC50 [3]: 1.14 µM | Ratio EC50 [4]: 135.4 | EC50 [5]: 0.008 µM | solubility at 18 h [6]: 32 µM (≈ 15.1 µg/mL) | Papp at 0.5 h [7]: 237 ×10⁻⁶ cm/s | Ratio EC50 [8]: 22.7 | pKa [9]: 9.47

Fc1ccc(-c2ccc3c(NCCCNCc4ccco4)ccnc3c2)cc1
Ratio EC50 [1]: 2.1 | EC50 [2]: 0.069 µM | EC50 [3]: 7.76 µM | Ratio EC50 [4]: 240.4 | EC50 [5]: 0.032 µM | solubility at 18 h [6]: 32 µM (≈ 12 µg/mL) | Papp at 0.5 h [7]: 237 ×10⁻⁶ cm/s | Ratio EC50 [8]: 113.2 | pKa [9]: 9.47

COc1ccc(-c2ccc3c(NCCCNCc4cccc(OC)c4O)ccnc3c2)cc1
Ratio EC50 [1]: 6 | EC50 [2]: 0.078 µM | EC50 [3]: 1.6 µM | Ratio EC50 [4]: 122.9 | EC50 [5]: 0.013 µM | solubility at 18 h [6]: 32 µM (≈ 14.2 µg/mL) | Papp at 0.5 h [7]: 237 ×10⁻⁶ cm/s | Ratio EC50 [8]: 20.6 | pKa [9]: 9.47

COc1ccc(F)cc1CNCCCNc1ccnc2cc(-c3ccc(C(F)(F)F)cc3)ccc12
Ratio EC50 [1]: 1.7 | EC50 [2]: 0.089 µM | EC50 [3]: 5.19 µM | Ratio EC50 [4]: 96.8 | EC50 [5]: 0.054 µM | solubility at 18 h [6]: 32 µM (≈ 15.5 µg/mL) | Papp at 0.5 h [7]: 237 ×10⁻⁶ cm/s | Ratio EC50 [8]: 58.4 | pKa [9]: 9.47
